Measurements: ChEMBL document CHEMBL4513216, “Probing the Open Global Health Chemical Diversity Library for Multistage-Active Starting Points for Next-Generation Antimalarials” (ACS Infect Dis, 2020)

Test: Toxicity liver stage against HepG2, at 10uM
Format: cell-based
Parameters: test concentration 10 uM, cell line HepG2-A16-CD81EGFP
Settings: human, HepG2-A16-CD81EGFP cells; read-out: INHIBITION
Summary of the method: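 Uninfected HepG2-A16-CD81EGFP cells, 3 × 10^3 per well, 1536-well, plated on prespotted compound at 10 μM final, parasite-free screening media added to match infected plates; puromycin 10 μM positive, DMSO 0.5% negative; run in parallel with 48 h PbLuc assay at 37 °C, 5% CO2; viability by CellTiter-Glo luminescence, normalized to controls.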

| SMILES | cytotoxicity at 10 µM [%] |
| --- | --- |
| Cn1ccnc1CN1CCOC[C@H]1c1nc(C(C)(C)C)co1 | -4.13 |
| CN(C)[C@@H]1CO[C@H](CNC(=O)CC(C)(C)C)[C@H]1O | -10.8 |
| CC[C@H]1CN(C(=O)c2cccnc2)CC[C@H]1CC(=O)NCCOC | 5.26 |
| c1cc(-c2noc([C@@H]3Cc4nc[nH]c4CN3)n2)ccn1 | -0.873 |
| CC1CCN(c2ccc(NC(=O)CCn3cccn3)cc2)CC1 | -10.6 |
| O=C(CCc1nc2ccccc2[nH]1)Nc1ccc2c(c1)OCC(=O)N2 | 17.9 |
| O=C(Nc1nnn[nH]1)c1cc(-c2ccc(Br)s2)n[nH]1 | -2.71 |
| COc1ccc(C[C@H]2CN(C(=O)C3CC3)CC[C@H]2OC)cc1 | 2.67 |
| O=C1CC2(CCCCN2C(=O)c2cccs2)CN1CC1CC1 (configuration not stated) | 2.67 |
| CCN(C)C(=O)c1cc(-c2ccn(C(C)C)n2)n2ccccc12 | -4.35 |
| CN(C)CCN1CCc2ncc(CN(C)Cc3ccco3)n2CC1 | -6.26 |
| CCS(=O)(=O)N1Cc2ncn(CC3CC3)c2C(COC)C1 (configuration not stated) | 8.83 |
| COCC1CN(C(=O)c2ccccn2)Cc2nccn2C1 (configuration not stated) | 8.62 |
| Cc1cccc(COC2COC3(CCN(Cc4ccoc4)CC3)C2)n1 (configuration not stated) | -0.211 |
| Cc1cccc(C(=O)N2CCn3cnc(COCC4CC4)c3C2)n1 | 6.85 |
| CC(C)NC(=O)C(C)NC(=O)N1CCN(c2ccc(Cl)cc2)CC1 (configuration not stated) | -3.6 |
| CC(C)c1noc(C2CCN(C(=O)C3CCCO3)CC2)n1 (configuration not stated) | 8.35 |
| COc1ccc(OC)c(C(C)NS(=O)(=O)c2cnn(C)c2)c1 (configuration not stated) | -3.35 |
| Cc1ccc2c(c1)c(C)cc(=O)n2CCC#N | 5.81 |
| O=C(c1cncs1)N1CCOCC(Cc2ccncn2)C1 (configuration not stated) | 1.13 |
| Cc1cc(N2CCCC2c2cnccn2)ncn1 (configuration not stated) | 2.44 |

| SMILES | cytotoxicity at 10 µM [%] |
| --- | --- |
| Cc1ccc(CNC(=O)c2ccc(CNS(C)(=O)=O)o2)cc1F | 15.2 |
| CC(C)(C)CNC(=O)c1ccc(C(=O)O)cn1 | -4.01 |
| Cn1cc(CNc2nc3cc(Cl)ccc3n2C)cn1 | 16.8 |
| CC1CCC(N2CCC(NS(=O)(=O)CCCF)CC2)CC1 (configuration not stated) | 1.2 |
| O=C(C1CCCOC1)N1CCN(CC(F)(F)F)c2ccccc21 (configuration not stated) | 8.09 |
| CCOC(=O)N(C)CC(=O)NCCc1coc(-c2ccc(C)cc2)n1 | -13.9 |
| COc1cccc(CNC2CCc3ccc(C)cc32)n1 (configuration not stated) | 4.37 |
| O=C1CCN(C(=O)NCc2ccccc2Oc2ccccc2)CCN1 | 6.03 |
| Cc1cc(C)nc(NC2CCC(=O)N(C)C2)n1 (configuration not stated) | -4.83 |
| CC(NC(=O)NCC(F)(F)F)c1nncn1C (configuration not stated) | -1.63 |
| CCOc1cc(Cl)ccc1CNC(=O)N1CCCC(CO)C1 (configuration not stated) | 9.54 |
| Cc1cnn(CC2CCCCN2C(=O)CCCc2nc(C)no2)c1 (configuration not stated) | 1.46 |
| O=C1NCCCCC1NS(=O)(=O)N1CCCCC1 (configuration not stated) | 1.48 |
| COCc1cccc(CNC(=O)CNc2ccccc2C(C)=O)c1 | 0.529 |
| CCc1noc(CC)c1CC(=O)N1CCC(C(=O)NC(C)C)CC1 | -10.9 |
| Cc1cccc(CN2CCN(C(=O)c3cccnc3O)CC2)c1 | 1.73 |
| CSCC(C)(O)CNc1ccccn1 (configuration not stated) | 8.26 |
| CN(CCc1nc2ccccc2c(=O)[nH]1)CCC(F)(F)F | -2.27 |
| CC1CCCN(C(=O)c2csc(S(N)(=O)=O)c2)CC1 (configuration not stated) | 1.52 |
| Cc1noc(C)c1CN1CCn2c(COC(C)C)nnc2C1 | -113 |
| Cc1oncc1C(=O)N1CC[C@H]2C[C@H](c3ccncn3)O[C@@H]2C1 | -67.4 |

| SMILES | cytotoxicity at 10 µM [%] |
| --- | --- |
| CC(=O)N1CCC(n2nccc2-c2cnc(N(C)CCO)nc2)CC1 | 5.47 |
| C[C@@H]1CN(C(=O)c2nc3sccn3c2-c2ncc[nH]2)C[C@H](C)O1 | 3.85 |
| O=C1CCC(CCC(=O)N2CCC2c2cccs2)=NN1 (configuration not stated) | 6.13 |
| CCC(C)N(Cc1sccc1C)C(=O)c1ccc2cccnc2n1 (configuration not stated) | 2.05 |
| CC1=C(C(=O)N2CCOC(Cc3cccc(C(F)(F)F)c3)C2)OCCO1 (configuration not stated) | 5.31 |
| Cc1nn(C)c2nc(-c3ccccn3)nc(NCCC3CCCN3C)c12 (configuration not stated) | 1.91 |
| N#Cc1c(N)nc2c(c1-c1c[nH]nc1C1CCCCC1)COCC2 | 6.75 |
| Cc1noc(C)c1CCCNC(=O)Nc1ccc2c(c1)CC(=O)N2 | -16 |
| Cc1nc(O)cc(C2CCN(C(=O)c3ccsc3)CC2)n1 | -4.97 |
| O=C(O)Cc1nc2nccc(-c3ccc(F)cc3)n2n1 | -1.53 |
| CCn1cc(CN2CCCN(C(=O)CCc3cccs3)CC2)cn1 | -6.99 |
| O=C(c1ccc2cc[nH]c2c1)N1CCC(Nc2cccnn2)CC1 | -5.06 |
| Cc1cnn(CC2CCCCN2C(=O)c2c(C)noc2C)c1 (configuration not stated) | -7.26 |
| CC1CCCN(CCNC(=O)c2scnc2Cl)C1 (configuration not stated) | -6.06 |
| COCCN1CCC(CNC(=O)C2(c3cccc(C)c3)CC2)C1 (configuration not stated) | -4.28 |
| CC1CN(Cc2ccc(C#N)cc2F)CCN1Cc1nccn1C (configuration not stated) | -4.66 |
| CC(=O)N(Cc1ncc(C)o1)C1CCN(Cc2nccn2C)C1 (configuration not stated) | 6.57 |
| Cc1cnn(CC2CN(Cc3nnc(C4CC4)n3C)CCO2)c1 (configuration not stated) | -2.72 |
| O=C(N1CCCC(n2cncn2)C1)C1(c2cccc(F)c2)CCCC1 (configuration not stated) | 3.39 |
| Cc1cc(C(=O)N2CCCC(n3cncn3)C2)no1 (configuration not stated) | -9.98 |
| COc1c(CNCc2ccc(N(C)C)nc2)c(C)nn1C | -12.3 |

| SMILES | cytotoxicity at 10 µM [%] |
| --- | --- |
| COc1ncccc1CNCc1c(C)nn(C)c1N(C)C | -7.62 |
| CN(CCc1ccccc1)Cc1nc2c(cnn2C)c(=O)[nH]1 | -3.18 |
| Cc1ccc(N2CCCC(NCc3ccc(-n4ccnc4)cc3)C2)nn1 (configuration not stated) | -8.44 |
| Cc1ccn2ncc(C(=O)N3CCCC(n4nc(C)nc4C)C3)c2n1 (configuration not stated) | -13.6 |
| CCC(CC)C(O)CNC(=O)Nc1cc(C)nn1C (configuration not stated) | -11 |
| Cc1nnc(N2CCO[C@H]3[C@@H](OCc4ccccn4)CC[C@@H]32)s1 | 12.2 |
| CC(=O)N1CCc2cc(C(=O)O)c(-c3ccsc3)nc2CC1 | 13.8 |
| O=C([C@H]1COC[C@H]2CN(CC3CCCC3)C[C@H]21)N1CCOCC1 | 20.5 |
| Cc1cccc(CN2C[C@H](NS(C)(=O)=O)[C@@H]3OCCC[C@@H]32)n1 | -0.179 |
| Cc1cnc(N2CCC3(CCC(C(=O)NC(C)C)C3)CC2)nc1 (configuration not stated) | -0.603 |
| O=C(N[C@@H]1CN[C@@H]2CCCO[C@@H]21)c1cscn1 | -8.69 |
| O=C(N[C@@H]1CN(Cc2ccoc2)[C@@H]2CCCO[C@@H]21)C1CC1 | 0.0515 |
| CN(C)C(=O)N1CCC2(CCCN(c3ncccn3)C2)C1 (configuration not stated) | 4.82 |
| O=C1N(CC2CC2)CCC12CCN(Cc1ccoc1)CC2 | -0.302 |
| Cn1cc(CN2C[C@@H]3CCCO[C@@H]3[C@H](NC(=O)CC3CC3)C2)cn1 | -0.00726 |
| O=C(O)c1c(NC2CCC2)ncc2c1CCN(C1CCOC1)C2 (configuration not stated) | 11.4 |
| O=C(NCc1ccco1)[C@@]12CCO[C@@H]1CCN(CC1CCOCC1)C2 | 6.06 |
| c1ccc(CN2C[C@@H]3COC[C@]3(COCC3CCOCC3)C2)nc1 | -0.326 |
| CC(C)Cn1c(=O)[nH]c2cn(-c3ccc(F)cc3)c(=O)n21 | 8.2 |
